This note sets out measurements from ChEMBL document CHEMBL1133451, “Optimization of substituted N-3-benzylimidazoquinazolinone sulfonamides as potent and selective PDE5 inhibitors” (J Med Chem, 2000).

Molecules are shown by their SMILES.

Experiment [1] has as its target cGMP-specific 3',5'-cyclic phosphodiesterase (Homo sapiens, UniProt O76074). As to the kind of experiment: In vitro inhibitory concentration against human platelet Phosphodiesterase 5 was determined.
The nature of experiment [2]: In vitro selectivity ratio of Bovine Heart PDE1 to human platelet PDE5 was determined. Put shortly: (§1)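 Scintillation proximity PDE assay at room temperature, read by scintillation counting. Substrates: [³H]cGMP for PDE5 (sonicated human platelet homogenate) and PDE1 (bovine heart, with 1 µM calmodulin and 4 mM calcium). PDE2 (rat kidney cytosol, Mono-Q purified) used [³H]cAMP plus 1 µM nonradioactive cGMP. PDE6 was stripped from bovine rod outer segments and trypsin-activated. Blank subtracted; activity as percent of vehicle; ratio = IC50 other/IC50 PDE5.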

A short description of experiment [3]: In vitro selectivity ratio of PDE2 of Rat kidney to human platelet PDE5 was determined. In outline:
as §1

Experiment [4] is described as follows: In vitro selectivity ratio of PDE6 of Bovine retina to human platelet PDE5 was determined. In outline:
as §1

Experiment [5] relates to cGMP-specific 3',5'-cyclic phosphodiesterase (Oryctolagus cuniculus). In words: Rabbit Corpus Cavernosum functional assay at 30 nM to determine the efficacy of PDE5 inhibition activity.
A short description of experiment [6]: Selectivity ratio for Bovine retinal PDE6 and human platelet PDE5. Put shortly: as §1

As to `CCCOc1ccc(S(=O)(=O)N2CCN(C)CC2)cc1-c1nc2cc3ncn(Cc4ccc(F)cc4)c3cc2c(=O)[nH]1`, half-maximal inhibition in experiment [1] (IC50) was put at 3.3 nM.
Still for that read-out and setting: as for `CCCOc1ccc(S(=O)(=O)N2CCN(CC)CC2)cc1-c1nc2cc3ncn(Cc4ccccc4OC)c3cc2c(=O)[nH]1`, the figure is 0.62 nM.
The same measure, in the same setting: as for `CCCOc1ccc(C(=O)N2CCN(CC)CC2)cc1-c1nc2cc3ncn(Cc4ccc(F)cc4)c3cc2c(=O)[nH]1`, the figure is 35 nM.
As to `CCCOc1ccc(S(=O)(=O)N2CCN(CC)CC2)cc1-c1nc(O)c2cc3c(cc2n1)ncn3Cc1cccc(OC)c1`, the midpoint of inhibition in experiment [1], the IC50, lay at 1.1 nM. Further, the IC50 ratio in experiment [2] is > 10000; in experiment [3] it was 7000; in experiment [4], 50. In experiment [5], the Control relaxation was 130%.
The matching figures for `CCCOc1ccc(S(=O)(=O)N2CC[C@@H](N(C)C)C2)cc1-c1nc(O)c2cc3c(cc2n1)ncn3Cc1ccccc1`: 1.1 nM, > 10000, > 10000, 30 and 110%.
The matching figures for `CCCOc1ccc(S(=O)(=O)N2CC[C@@H](N(C)C)C2)cc1-c1nc2cc3ncn(Cc4ccc(F)cc4)c3cc2c(=O)[nH]1`: 0.2 nM, > 10000, > 10000, 70 and 120%.
Turning to `CCCOc1ccc(S(=O)(=O)N2CCN(CC)CC2)cc1-c1nc(O)c2cc3c(cc2n1)ncn3Cc1ccccc1Cl`, the IC50 ratio in experiment [2] is > 10000; in experiment [3], > 10000; in experiment [4] it was 40. This compound displayed a Control relaxation in experiment [5] of 90%.
In the case of `CCCOc1ccc(S(N)(=O)=O)cc1-c1nc2cc3ncn(Cc4ccc(F)cc4)c3cc2c(=O)[nH]1`, the IC50 – broadly, the concentration needed to halve the response being measured – in experiment [1] was found to be 3.2 nM.
In experiment [1], `CCCOc1ccc(S(=O)(=O)N2CC[C@@H](N(C)C)C2)cc1-c1nc(O)c2cc3c(cc2n1)ncn3Cc1ccc(Cl)cc1` registered an IC50 of 0.52 nM. The figures for the IC50 ratio in experiment [2], in experiment [3] and in experiment [4] were > 10000, > 10000 and 50, respectively.
In experiment [1], `CCCOc1ccc(S(=O)(=O)N2CC[C@H](N(C)C)C2)cc1-c1nc(O)c2cc3c(cc2n1)ncn3Cc1ccccc1` yielded a half-inhibitory concentration (IC50) of 27 nM. Besides, the IC50 ratio in experiment [6] was found to be 3.
Consider `CCCOc1ccc(C(=O)N2CC[C@@H](N(C)C)C2)cc1-c1nc2cc3ncn(Cc4ccc(F)cc4)c3cc2c(=O)[nH]1`, for which, in experiment [1], the midpoint of inhibition, the IC50, lay at 40 nM. This counts as double-digit nanomolar.
As for `CCCOc1ccc(S(=O)(=O)N2CCN(CC)CC2)cc1-c1nc(O)c2cc3c(cc2n1)ncn3Cc1cccc(F)c1`, the IC50 ratio in experiment [2] is > 10000; in experiment [3], > 10000; in experiment [4], 80. In experiment [5], the Control relaxation was determined as 100%.
Take `CCCOc1ccc(S(=O)(=O)N2CCN(CC)CC2)cc1-c1nc2cc3ncn(Cc4ccccc4Cl)c3cc2c(=O)[nH]1`: the IC50 in experiment [1] amounted to 1.6 nM.
`CCCOc1ccc(S(=O)(=O)N2CCN(C)CC2)cc1-c1nc(O)c2cc3c(cc2n1)ncn3Cc1ccccc1`: the IC50 ratio in experiment [2] is 3400; in experiment [3] it was > 10000; in experiment [4], 20. For the same compound, the Control relaxation in experiment [5] came to 120%.
As to `CCCOc1ccc(S(=O)(=O)N2CCN(CC)CC2)cc1-c1nc2cc3ncn(Cc4cccc(F)c4)c3cc2c(=O)[nH]1`, the IC50 in experiment [1] turned out to be 1.4 nM.
As to `CCCOc1ccc(S(N)(=O)=O)cc1-c1nc(O)c2cc3c(cc2n1)ncn3Cc1ccc(F)cc1`, the IC50 ratio was > 10000 in experiment [2], > 10000 in experiment [3] and 20 in experiment [4]. The compound further displayed a Control relaxation in experiment [5] of 100%.
Compound `CCCOc1ccc(S(=O)(=O)N2CCN(CC)CC2)cc1-c1nc(O)c2cc3c(cc2n1)ncn3Cc1ccc(F)cc1` came in with an IC50 in experiment [1] of 1.7 nM. Besides, the IC50 ratio in experiment [2] is > 10000; in experiment [3] it was > 10000; in experiment [4] it was 80. Besides, in experiment [5], the Control relaxation was 100%.
In experiment [1], `CCCOc1ccc(S(=O)(=O)N2CCN(CC)CC2)cc1-c1nc(O)c2cc3c(cc2n1)ncn3Cc1ccccc1` yielded an IC50 of 1.1 nM. The figures for the IC50 ratio in experiment [2], in experiment [3] and in experiment [4] were > 10000, > 10000 and 50, respectively. The same compound yielded a Control relaxation in experiment [5] of 90%.
As to `CCCOc1ccc(C(N)=O)cc1-c1nc(O)c2cc3c(cc2n1)ncn3Cc1ccc(F)cc1`, the IC50 ratio in experiment [2] was > 100000; in experiment [3], > 100000; in experiment [4], 60. In experiment [5], this compound registered a Control relaxation of 140%.
